Measurements from ChEMBL document CHEMBL1139758, “Second generation of alpha-tocopherol analogs-nitric oxide donors: Synthesis, physicochemical, and biological characterization” (Bioorg Med Chem, 2007).

Tests used:
[1] = system: Aorta; assay: Vasodilation of noradrenaline-induced contraction of Wistar Kyoto rat thoracic aorta at 10 uM; format: functional
Method in brief: (§1)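 Thoracic aorta rings (4 mm) from heparinized, pentobarbital-anaesthetized (40 mg/kg ip) Wistar Kyoto rats (250–300 g). Compounds added in DMSO to the organ bath once contraction reached a plateau; α-tocopherol, Trolox and vehicle served as controls. Where used, ODQ (1 µM) was added at least 10 min before the compound.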

[2] = system: J774; assay: Cytotoxicity against mouse J774 cells by MTT assay; format: cell-based
Method in brief: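 J774.1 macrophages, kept in DMEM with 10% heat-inactivated FCS, seeded 1 × 10^5/well in RPMI with fetal serum and left to attach 48 h (37 °C, 5% CO2). Compounds at 1–500 µM for 24 h. Viability by MTT reduction (0.2 mg/mL, 3 h, 37 °C), formazan in DMSO, A560.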

[3] = system: THP-1; assay: Cytotoxicity against human THP1 cells by MTT assay; format: functional, cell-based
Method in brief: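 Phorbol ester (100 ng/mL)-differentiated THP-1 cells, seeded 1 × 10^5/well in RPMI with fetal serum, attached 48 h at 37 °C in 5% CO2, then exposed 24 h to compounds at 1–500 µM. MTT added to 0.2 mg/mL for 3 h at 37 °C, formazan dissolved in DMSO, A560 read. IC50 is the concentration halving control absorbance; mean of at least three determinations.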

[4] = system: Aorta; assay: Vasodilation of noradrenaline-induced contraction of Wistar Kyoto rat thoracic aorta at 20 uM; format: functional; method in brief: as §1

Question: How did the Activity [1] turn out when Cc1c(C)c2c(c(C)c1OCc1c(S(=O)(=O)c3ccccc3)no[n+]1[O-])CCC(C)(CCCC(C)CCCC(C)CCCC(C)C)O2 (stereo not given) was run?
Answer: The Activity was 15%.

Question: How did the IC50 [2] turn out when Cc1c(C)c2c(c(C)c1O)CC[C@@](C)(CCC[C@H](C)CCC[C@H](C)CCCC(C)C)O2 [ALPHA-TOCOPHEROL] was run?
Answer: Its IC50 is > 500 µM.

Question: What about the IC50 [3] of the same compound?
Answer: The IC50 was > 500 µM.

Question: For CC(=O)Oc1c(C)c(C)c2c(c1C)CCC(C)(C(=O)O)O2 (stereo not given), which Activity [4] is on record?
Answer: The Activity was 0%.

Question: Which Activity [4] does the source give for CC(=O)Oc1c(C)c(C)c2c(c1C)CCC(C)(CCCC(C)CCCC(C)CCCC(C)C)O2 (stereo not drawn) [alpha-TOCHOPHERYL ACETATE] here?
Answer: Its Activity is 0%.
